For data set [1], the target named is T1, Type-1 angiotensin II receptor (Homo sapiens, UniProt P30556).
T1 sequence (P30556 whole entry): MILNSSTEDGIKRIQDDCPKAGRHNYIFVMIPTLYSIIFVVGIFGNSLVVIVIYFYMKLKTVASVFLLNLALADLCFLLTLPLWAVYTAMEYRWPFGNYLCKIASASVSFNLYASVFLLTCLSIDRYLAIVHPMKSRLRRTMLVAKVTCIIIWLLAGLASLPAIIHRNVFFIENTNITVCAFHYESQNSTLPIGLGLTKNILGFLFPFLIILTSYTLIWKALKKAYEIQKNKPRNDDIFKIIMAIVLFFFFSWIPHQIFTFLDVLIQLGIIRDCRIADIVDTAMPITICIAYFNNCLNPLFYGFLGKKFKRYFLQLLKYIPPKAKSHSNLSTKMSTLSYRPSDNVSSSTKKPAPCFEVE
Nature of the data set: Agonist activity at human AT1 receptor transfected in CHO cells co-expressing Galpha16-mtAEQ assessed as induction of intracellular Ca2+ mobilization by bioluminescence assay. It is filed as functional, cell-based. In general terms: Calcium assays in cells follow changes in intracellular calcium, usually with a dye or a luminescent sensor.

Data set [2] concerns the target T1, Type-1 angiotensin II receptor. Nature of the data set: Displacement of [3H]-Asp-{Nomega-[N-(4-propanoylaminobutyl)aminocarbonyl]}Arg-ValTyr-Ile-His-Pro-Phe-OH Tris(hydrotrifluoroacetate) from human AT1 receptor transfected in CHO cells co-expressing Galpha16-mtAEQ after 2 hrs by liquid scintillation counting. It is filed as cell-based. In general terms: In a radioligand displacement assay an active substance lowers the binding of a labelled ligand.

Data set [3] is described as follows: Chemical stability of compound at 200 uM at pH 7 at 21 degC after 24 to 48 hrs by reversed-phase HPLC analysis. It counts as physicochemical. The note with it: buffer, pH 7, 200 µM. Put shortly:
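Peptide incubated in phosphate buffer (PBS), pH 7.0, 21 °C, for 24 or 48 h. Remaining intact peptide assessed by reversed-phase HPLC chromatograms.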

Data set [4] has as its target Neuropeptide FF receptor 2 (Homo sapiens, UniProt Q9Y5X5). Nature of the data set: Displacement of [3H]EYE from human NPFF2 receptor expressed in CHO cell membranes after 1 hr by liquid scintillation spectrophotometric counting.
Data set [5] concerns the target T2, Neurotensin receptor type 1 (Homo sapiens, UniProt P30989). The data set can be described thus: Displacement of [3H]-{Nomega-[N-(4-propanoylaminobutyl)aminocarbonyl]}Arg-Arg-ProTyr-Ile-Leu-OH Tris(hydrotrifluoroacetate) from NTSR1 in human HT-29 cells after 2 hrs by liquid scintillation counting. It is filed as cell-based.
For data set [6], the target named is T2, Neurotensin receptor type 1. Nature of the data set: Displacement of [3H]-{Nomega-[N-(4-propanoylaminobutyl)aminocarbonyl]}Arg-Arg-ProTyr-Ile-Leu-OH Tris(hydrotrifluoroacetate) from human NTSR1 transfected in CHO cells co-expressing Galpha16-mtAEQ after 2 hrs by liquid scintillation counting. It counts as cell-based.
Data set [7] deals with Neurotensin receptor type 2 (Homo sapiens, UniProt O95665). The data set can be described thus: Displacement of [3H]NT(8 to 13 residues) from human NTSR2 expressed in HEK293 cell membranes.
Chain of Neurotensin receptor type 2 (O95665 whole entry, the tested form may be a part): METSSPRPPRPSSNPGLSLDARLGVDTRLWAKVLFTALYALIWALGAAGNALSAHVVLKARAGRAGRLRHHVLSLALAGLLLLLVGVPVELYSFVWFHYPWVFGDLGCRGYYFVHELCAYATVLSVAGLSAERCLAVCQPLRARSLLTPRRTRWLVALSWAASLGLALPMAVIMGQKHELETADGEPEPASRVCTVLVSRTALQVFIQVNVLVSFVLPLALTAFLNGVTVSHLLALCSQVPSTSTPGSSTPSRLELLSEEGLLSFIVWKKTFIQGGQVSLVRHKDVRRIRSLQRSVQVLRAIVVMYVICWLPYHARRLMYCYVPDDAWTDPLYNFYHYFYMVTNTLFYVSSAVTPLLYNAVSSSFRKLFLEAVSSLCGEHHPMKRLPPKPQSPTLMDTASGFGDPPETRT
The target in data set [8] is T2, Neurotensin receptor type 1. Nature of the data set: Agonist activity at NTSR1 in human HT-29 cells assessed as induction of intracellular Ca2+ mobilization by fura-2 dye-based spectrofluorimetric analysis. It is filed as functional, cell-based.
For data set [9], the target named is Neuropeptide Y receptor type 4 (Homo sapiens, UniProt P50391). The data set can be described thus: Displacement of S0586[K4]hpp from human NPY4 receptor expressed in CHO cells co-expressing Gqi5-mtAEQ by flow cytometric analysis. It is filed as cell-based. For orientation: A flow cytometer gives signals particle by particle.
Chain of Neuropeptide Y receptor type 4 (P50391 whole entry): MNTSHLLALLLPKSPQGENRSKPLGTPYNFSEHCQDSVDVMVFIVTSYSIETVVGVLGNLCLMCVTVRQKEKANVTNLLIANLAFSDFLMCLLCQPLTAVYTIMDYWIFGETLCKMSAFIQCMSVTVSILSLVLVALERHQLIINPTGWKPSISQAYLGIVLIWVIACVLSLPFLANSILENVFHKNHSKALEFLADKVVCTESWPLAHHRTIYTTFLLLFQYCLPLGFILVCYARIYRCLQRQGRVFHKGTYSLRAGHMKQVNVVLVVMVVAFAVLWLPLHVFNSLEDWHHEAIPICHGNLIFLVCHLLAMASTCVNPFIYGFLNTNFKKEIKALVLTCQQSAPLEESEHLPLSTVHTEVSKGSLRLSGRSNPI

*1 amine or outer side, *2 acyl side, *3 side chain or, on linkers, in order; H or OH if unused. Where a SMILES comes first, the peptide text is derived from it. Bridges are numbered along the chain shown (N, C = ends). Roman numbers before positions name the chains, in order. [ ]: non-standard residue; d: D form. X1 = CCC(=O)NCCCCNC(=O)/N=C(\N)NCCC[C@H](N[*:1])C(=O)[*:2]; X6 = CCC(=O)NCCCCNC(=O)/N=C(/N)NCCC[C@H](N[*:1])C(=O)[*:2]; X3 = NCCOCCOCCNC(=O)/N=C(\N)NCCC[C@H](N[*:1])C(=O)[*:2]; X4 = NCCOCCOCCNC(=O)/N=C(/N)NCCC[C@H](N[*:1])C(=O)[*:2]; X2 = NCCCCNC(=O)/N=C(\N)NCCC[C@H](N[*:1])C(=O)[*:2]; X7 = NCCCCNC(=O)/N=C(/N)NCCC[C@H](N[*:1])C(=O)[*:2]; Suberoyl = O=C(CCCCCCC(=O)[*:2])[*:1]

T2 sequence (P30989 whole entry): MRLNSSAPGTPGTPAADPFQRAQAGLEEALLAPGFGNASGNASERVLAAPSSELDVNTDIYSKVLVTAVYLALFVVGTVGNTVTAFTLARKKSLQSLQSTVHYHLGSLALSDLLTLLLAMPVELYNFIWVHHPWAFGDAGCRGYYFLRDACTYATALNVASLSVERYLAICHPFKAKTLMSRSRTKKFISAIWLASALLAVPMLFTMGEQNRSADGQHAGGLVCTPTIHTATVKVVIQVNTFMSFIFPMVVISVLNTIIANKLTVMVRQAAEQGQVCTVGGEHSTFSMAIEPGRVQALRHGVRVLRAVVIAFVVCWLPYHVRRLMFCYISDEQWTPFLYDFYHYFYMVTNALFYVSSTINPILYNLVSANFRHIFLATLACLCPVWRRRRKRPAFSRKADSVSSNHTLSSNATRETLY
Chain of Neuropeptide FF receptor 2 (Q9Y5X5 whole entry): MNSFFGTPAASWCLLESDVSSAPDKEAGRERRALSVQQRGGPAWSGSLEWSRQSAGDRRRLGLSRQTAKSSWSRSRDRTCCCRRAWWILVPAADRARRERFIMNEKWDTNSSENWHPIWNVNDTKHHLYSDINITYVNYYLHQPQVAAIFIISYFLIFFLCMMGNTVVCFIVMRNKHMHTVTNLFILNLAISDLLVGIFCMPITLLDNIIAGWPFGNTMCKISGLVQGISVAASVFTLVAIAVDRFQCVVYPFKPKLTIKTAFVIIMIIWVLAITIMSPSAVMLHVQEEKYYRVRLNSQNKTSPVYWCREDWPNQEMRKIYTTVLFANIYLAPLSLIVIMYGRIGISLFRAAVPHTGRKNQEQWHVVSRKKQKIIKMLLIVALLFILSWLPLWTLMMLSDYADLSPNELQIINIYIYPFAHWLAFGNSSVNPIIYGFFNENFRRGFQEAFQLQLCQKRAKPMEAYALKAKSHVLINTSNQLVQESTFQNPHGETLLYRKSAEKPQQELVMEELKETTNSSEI

As to `CC[C@H](C)[C@H](NC(=O)[C@H](Cc1ccc(O)cc1)NC(=O)[C@@H](NC(=O)[C@H](CCCN/C(N)=N/C(=O)NCCOCCOCCN)NC(=O)[C@@H](N)CC(=O)O)C(C)C)C(=O)N[C@@H](Cc1cnc[nH]1)C(=O)N1CCC[C@H]1C(=O)N[C@@H](Cc1ccccc1)C(=O)O.O=C(O)C(F)(F)F.O=C(O)C(F)(F)F.O=C(O)C(F)(F)F.O=C(O)C(F)(F)F` (H-D[X3]VYIHPF-OH), the EC50 in data set [1] was determined as 2.1 nM. Besides, affinity in data set [2] was put at a Ki of 2.8 nM. Moreover, the Stability entry in data set [3] was “Stable”.

`CCC(=O)NCCCCNC(=O)/N=C(/N)NCCC[C@H](NC(=O)[C@H](CCC(N)=O)NC(=O)[C@@H]1CCCN1C(=O)[C@H](C)NC(=O)[C@H](C)NC(=O)[C@H](CC(C)C)NC(=O)[C@H](CO)NC(=O)[C@H](Cc1c[nH]c2ccccc12)NC(=O)[C@H](Cc1ccc(O)cc1)NC(=O)[C@@H](N)CCC(=O)O)C(=O)N[C@@H](Cc1ccccc1)C(N)=O.O=C(O)C(F)(F)F.O=C(O)C(F)(F)F` (H-EYWSLAAPQ[X6]F-NH2): the Ki (as a rule, a measure of affinity in units of concentration, obtained from inhibition or displacement) in data set [4] was determined as 41 nM. In data set [3], the Stability result was “Stable”.

In data set [4], `CC(C)C[C@H](NC(=O)[C@H](CO)NC(=O)[C@H](Cc1c[nH]c2ccccc12)NC(=O)[C@H](Cc1ccc(O)cc1)NC(=O)[C@@H](N)CCC(=O)O)C(=O)N[C@@H](C)C(=O)N[C@@H](C)C(=O)N1CCC[C@H]1C(=O)N[C@@H](CCC(N)=O)C(=O)N[C@@H](CCCN/C(N)=N\C(=O)NCCCCN)C(=O)N[C@@H](Cc1ccccc1)C(N)=O.O=C(O)C(F)(F)F.O=C(O)C(F)(F)F.O=C(O)C(F)(F)F` (H-EYWSLAAPQ[X7]F-NH2) displayed a Ki of 27 nM. The Stability result in data set [3] is recorded as “Stable”.

In data set [5], `CC[C@H](C)[C@H](NC(=O)[C@H](Cc1ccc(O)cc1)NC(=O)[C@@H]1CCCN1C(=O)[C@H](CCCN/C(N)=N\C(=O)NCCOCCOCCN)NC(=O)[C@@H](N)CCCNC(=N)N)C(=O)N[C@@H](CC(C)C)C(=O)O` (H-R[X4]PYIL-OH) had a Ki of 0.36 nM.

In the case of `CC[C@H](C)[C@H](NC(=O)[C@H](Cc1ccc(O)cc1)NC(=O)[C@@H]1CCCN1C(=O)[C@H](CCCNC(=N)N)NC(=O)[C@@H](N)CCCN/C(N)=N/C(=O)NCCCCN)C(=O)N[C@@H](CC(C)C)C(=O)O.O=C(O)C(F)(F)F.O=C(O)C(F)(F)F.O=C(O)C(F)(F)F.O=C(O)C(F)(F)F` (H-[X2]RPYIL-OH), the half-inhibitory concentration (IC50) (commonly the midpoint of a concentration-inhibition curve) in data set [5] is 1.35 nM. In addition, the Ki amounted to 0.47 nM in data set [5], 0.69 nM in [6] and 0.74 nM in [7]. The EC50 is 1.7 nM in [8] (read-out: EC50) and 1.55 nM in data set [8] (read-out: pEC50 (converted)). Further, in [3], the Stability entry was “Stable”.

The compound `CC[C@H](C)[C@H](NC(=O)[C@H](Cc1ccc(O)cc1)NC(=O)[C@@H]1CCCN1C(=O)[C@H](CCCNC(=N)N)NC(=O)[C@@H](N)CCCN/C(N)=N/C(=O)NCCOCCOCCN)C(=O)N[C@@H](CC(C)C)C(=O)O` (H-[X3]RPYIL-OH) gave an inhibitory constant (Ki) in data set [5] of 0.26 nM.

Regarding `CC(C)C[C@H](NC(=O)[C@H](CCCNC(=N)N)NC(=O)[C@H](Cc1ccc(O)cc1)NC(=O)CCCCCCC(=O)N[C@@H](Cc1ccc(O)cc1)C(=O)N[C@@H](CCCNC(=N)N)C(=O)N[C@@H](CC(C)C)C(=O)N[C@@H](CCCNC(=N)N)C(=O)N[C@@H](Cc1ccc(O)cc1)C(N)=O)C(=O)N[C@@H](CCCNC(=N)N)C(=O)N[C@@H](Cc1ccc(O)cc1)C(N)=O` (I: YRLRY-NH2 / II: YRLRY-NH2; linker I:N-II:N via Suberoyl), in data set [9], affinity was put at a Ki of 7.4 nM.

In data set [9], `CCC(=O)NCCCCNC(=O)/N=C(\N)NCCC[C@H](NC(=O)[C@H](Cc1ccc(O)cc1)NC(=O)CCCCCCC(=O)N[C@@H](Cc1ccc(O)cc1)C(=O)N[C@@H](CCCNC(=N)N)C(=O)N[C@@H](CC(C)C)C(=O)N[C@@H](CCCNC(=N)N)C(=O)N[C@@H](Cc1ccc(O)cc1)C(N)=O)C(=O)N[C@@H](CC(C)C)C(=O)N[C@@H](CCCNC(=N)N)C(=O)N[C@@H](Cc1ccc(O)cc1)C(N)=O` (I: Y[X1]LRY-NH2 / II: YRLRY-NH2; linker I:N-II:N via Suberoyl) yielded a Ki of 3.6 nM.

On to `CC(C)C[C@H](NC(=O)[C@H](CCCNC(=N)N)NC(=O)[C@H](Cc1ccc(O)cc1)NC(=O)CCCCCCC(=O)N[C@@H](Cc1ccc(O)cc1)C(=O)N[C@@H](CCCN/C(N)=N/C(=O)NCCCCN)C(=O)N[C@@H](CC(C)C)C(=O)N[C@@H](CCCNC(=N)N)C(=O)N[C@@H](Cc1ccc(O)cc1)C(N)=O)C(=O)N[C@@H](CCCNC(=N)N)C(=O)N[C@@H](Cc1ccc(O)cc1)C(N)=O` (I: Y[X2]LRY-NH2 / II: YRLRY-NH2; linker I:N-II:N via Suberoyl), for which, in data set [9], the inhibition constant Ki came out at 1.5 nM.

Source of the values: ChEMBL document CHEMBL3784921, “Mimicking of Arginine by Functionalized N(ω)-Carbamoylated Arginine As a New Broadly Applicable Approach to Labeled Bioactive Peptides: High Affinity Angiotensin, Neuropeptide Y, Neuropeptide FF, and Neurotensin Receptor Ligands As Examples” (J Med Chem, 2016).
